Data reported in PMC3026963 (The Biochemical journal, 2010).
Entries after “also recorded” stand apart in the source; their conditions may differ.

Target: CK2α catalytic subunit (Homo sapiens, UniProt P68400)
Assay: In vitro phosphorylation assay of CK2α with peptide substrate RRRADDSDDDDD
Assay type: biochemical
Details: substrate RRRADDSDDDDD
In short: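 Activity is expressed as % of no-peptide control, as the mean of at least three independent experiments. Full-length murine NBD1ΔF508 (389–673) tests were run at 350 μM ATP.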

CK2α catalytic subunit, sequence (P68400 whole entry): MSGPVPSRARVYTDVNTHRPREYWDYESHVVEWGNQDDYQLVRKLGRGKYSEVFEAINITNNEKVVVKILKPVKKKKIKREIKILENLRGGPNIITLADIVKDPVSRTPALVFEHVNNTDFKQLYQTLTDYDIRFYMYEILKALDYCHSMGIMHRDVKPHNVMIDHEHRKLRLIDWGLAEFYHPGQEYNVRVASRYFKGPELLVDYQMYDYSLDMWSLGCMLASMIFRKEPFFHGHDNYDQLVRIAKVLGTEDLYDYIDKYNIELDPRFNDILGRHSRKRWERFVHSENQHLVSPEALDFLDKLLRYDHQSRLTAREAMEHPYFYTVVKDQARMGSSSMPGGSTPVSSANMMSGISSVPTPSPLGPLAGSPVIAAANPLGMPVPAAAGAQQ

onset of stimulation of CK2α catalytic activity (β-peptide alone) [µM]	Substance	inhibitory efficacy on CK2α (in words) (compared with the parent peptide)
–	CFTRΔI507 peptide: CFTR(500–518) peptide with Ile^507 deleted (GTIKENIFGVSYDEYRYR)	loss in inhibitory efficacy; also recorded: unable to exert the same efficacy of the CFTRΔF508 peptide
50	β-peptide: peptide reproducing the C-terminal segment of the CK2 β-subunit encompassing residues 182–203 (QFVPRLYGFKIHPMAYQLQLQA; UniProt P67870 182-203, looked up, fragment) [reference compound]	–
